What was measured:
intestine = details: mouse, in vivo, 10 mg/kg; cited from earlier work
advanced LUAD tumors = details: cited from earlier work
intestinal mucosa = assay: Intestinal toxicity by histopathological scoring; assay type: in vivo; details: mice, oral, 10 mg/kg/d over 7 days
Outline: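 Mice given free test compound or cyclodextrin complexes orally at 10 mg/kg/d for 7 days; PBS group included. Intestine fixed in 10% formalin for 24 h, paraffin-embedded, sectioned at 5 μm and H&E stained. Duodenum examined at 20×. Mucosal damage graded: grade 0, normal villi; grade 1, subepithelial Gruenhagen's space at villus tips; higher grades follow.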

[1] = cited from earlier work
Caco-2 monolayers = assay: Caco-2 permeability assay; assay type: in vitro ADME, Human
Outline: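 Caco-2 cells grown in EMEM with 20% FBS and 1% PenStrep, then seeded on inserts for ~20 days to form confluent monolayers. Free test compound or its cyclodextrin complexes added apically; transport followed over 2 h, plus basolateral-to-apical for efflux. Controls: ranitidine (low), warfarin (high), talinolol (P-gp). Papp = (dQ/dt)/(C0×A); efflux ratio = Papp(B→A)/Papp(A→B). Integrity by TEER with lucifer yellow transport.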

For `Cc1cc(-c2ncc(CC(=O)Nc3ccc(-c4cnccn4)cn3)cc2C)ccn1` [LGK974], the “intestinal toxicity on oral administration” value (intestine) is given as “induces intestinal toxicity”, the “effect in mice with advanced LUAD tumors” value (advanced LUAD tumors) is given as “suppressed Wnt target genes, inhibited tumor growth and proliferation, and extended survival” and the “intestinal mucosal damage (histopathological scoring)” value (intestinal mucosa) is given as “Intestinal mucosal damage was observed”. For the same molecule, the “solubility in aqueous environments” value [1] was “poorly soluble”, the “permeability across Caco-2 monolayers” value (Caco-2 monolayers; A → B and B → A, 2 h) was “high permeability” and the “transepithelial electrical resistance (TEER) after treatment” value (Caco-2 monolayers; Caco-2 monolayers, 2 h treatment) was “did not decrease significantly”.
